Assay results from different studies.
Compare with care: the assays were run in different laboratories.
Target: Tyrosine-protein kinase Srms (SRMS, Homo sapiens, UniProt Q9H3Y6)

Structure (SMILES)	observed	method	concentration	remaining binding [%]
CN(c1nccc(-c2cnn3ncccc23)n1)C1CC1	binding		1 µM	100
CN([C@@H]1CCc2c(CC(=O)O)c3ccccc3n2C1)S(=O)(=O)c1ccc(F)cc1	cell-free assay	competition with immobilised ligand	1 µM	81
COc1cnc(Nc2cccc(S(N)(=O)=O)c2)nc1N1CCN(c2ccccc2)CC1	binding	competition with immobilised ligand	1 µM	83
COc1ncc2cc3ccccc3nc2c1C#N	cell-free assay	competition with immobilised ligand	5 µM	100
O=C(Nc1cccnn1)N1CC(C/C=C/c2cncc(Oc3ccc(C(F)(F)F)cn3)n2)C1	cell-free assay	competition with immobilised ligand	1 µM	67
CN(C)c1nccc(-c2cnc3ncccn23)n1	binding		1 µM	63
COc1cnc(Nc2cccc(S(N)(=O)=O)c2)nc1N1CCN(c2ccccc2)C(=O)C1	binding	competition with immobilised ligand	1 µM	90
C[C@H]1CCN(c2nccc(-c3cnn4ncccc34)n2)C1	binding		1 µM	71
O=C(NCCCN1CCOCC1)c1ccc(Nc2nccc(-c3cc4ccccc4s3)n2)cc1	binding	competition with immobilised ligand	1 µM	100
CCN1CCN(Cc2ccc(C(=O)Nc3ccc(C)c(Oc4ccc5c(c4)CC(=O)N5)c3)cc2C(F)(F)F)CC1	binding	competition with immobilised ligand	1 µM	100
O=C(NS(=O)(=O)c1ccc(NCC2CCOCC2)c([N+](=O)[O-])c1)c1ccc(N2CCN(Cc3ccc(C(F)(F)F)cc3-c3ccc(Cl)cc3)CC2)cc1Oc1cnc2[nH]ccc2c1	cell-free assay	competition with immobilised ligand	1 µM	79
COc1ccnn2ncc(-c3ccnc(N(C)C)n3)c12	binding		1 µM	78
CS(=O)(=O)NCC[C@H](NC(=O)c1cncc2c1cnn2-c1ccc(F)cc1)c1ccnc(S(C)(=O)=O)c1	cell-free assay	competition with immobilised ligand	1 µM	83
O=C(c1ccc(Nc2nccc(-c3cc4ccccc4s3)n2)cc1)N1CCC(N2CCCC2)CC1	binding	competition with immobilised ligand	1 µM	73
O=C(Nc1c[nH]nc1C(=O)NC1CCNCC1)c1cc(F)cc(F)c1	binding	competition with immobilised ligand	1 µM	84
CCCOc1ccc([C@@H]2[C@@H](C(=O)O)[C@H](c3ccc4c(c3)OCO4)CN2CC(=O)Nc2c(CC)cccc2CC)cc1	cell-free assay	competition with immobilised ligand	1 µM	90
O=C(c1ccc(Nc2ncc(Cl)c(-c3cc4ccccc4s3)n2)cc1)N1CCC(N2CCCC2)CC1	binding	competition with immobilised ligand	1 µM	81
COc1cc(-c2cn(C3CCc4ccccc4N(CC(F)(F)F)C3=O)nn2)ccc1-n1ccc(C)n1 (stereo not shown)	cell-free assay	competition with immobilised ligand	1 µM	84
N[C@@H]1CCN(c2nccc(-c3cnn4ncccc34)n2)C1	binding		1 µM	100
CCC(=N\O)/C(C)=C/c1ccc(F)cc1	cell-free assay	competition with immobilised ligand	1 µM	76
CN(C)c1nccc(-c2cnn3ncccc23)n1	binding		1 µM	64
Nc1ncc2c(n1)-c1c([nH]c3ccc(C#CC4CC4)cc13)CCCC2	binding	competition with immobilised ligand	1 µM	92
